Results on five compounds are retold here after ChEMBL document CHEMBL1158118, “Decaspirones F-I, bioactive secondary metabolites from the saprophytic fungus Helicoma viridis” (2006).

Each structure is given as a SMILES string. The source made the active and inactive calls. No cut-off for these calls is given here.

The test system of experiment [1] is Streptococcus mutans. The experiment in a line: Antibacterial activity against Streptococcus mutans ATCC 25175 at 100 ug/disk by standard disk assay. It counts as functional, organism-based. The procedure, abridged:
(§1)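 Test compound loaded onto 6 mm paper disks at 100 µg/disk and laid on the agar surface. Plates incubated at 37 °C for 24 h, then scored for a zone of inhibition.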

Experiment [2] relates to Aspergillus fumigatus. The experiment in a line: Antifungal activity against Aspergillus fumigatus ATCC 10894 at 100 ug/disk by standard disk assay. It counts as functional, organism-based. The procedure, abridged:
(§2)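 Paper disks (6 mm diameter) carrying 100 µg of test compound placed on the agar surface. Plates kept at 25 °C for 48 h and checked for a zone of inhibition.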

In experiment [3] the test system is Candida albicans. Put plainly: Antifungal activity against Candida albicans ATCC 10231 at 100 ug/disk by standard disk assay. It counts as functional, organism-based. The procedure, abridged:
as §2

For experiment [4], the system named is Micrococcus luteus. The experiment in a line: Antibacterial activity against Sarcina lutea CMCC B28001 at 100 ug/disk by standard disk assay. It counts as functional, organism-based. The procedure, abridged: as §1
Experiment [5] deals with Pseudomonas aeruginosa. The experiment in a line: Antibacterial activity against […] Pseudomonas aeruginosa ATCC 27853 at 100 ug/disk by standard disk assay. The conditions noted are these: read-out: IZ. The class given is functional. The procedure, abridged: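 Disk diffusion on agar; compounds loaded onto 6 mm paper disks at 100 µg/disk and placed on the plate surface. Plates incubated at 37 °C for 24 h, then zone of inhibition recorded in mm. Ciprofloxacin at 100 µg/disk served as reference.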

Experiment [6] concerns Geotrichum candidum. The experiment in a line: Antifungal activity against Geotrichum candidum AS2.498 at 100 ug/disk by standard disk assay. The class given is functional, organism-based. The procedure, abridged: as §2
The test system of experiment [7] is Staphylococcus aureus. Put plainly: Antibacterial activity against Staphylococcus aureus ATCC 6538 at 100 ug/disk by standard disk assay. The class given is functional, organism-based. The procedure, abridged: as §1
Experiment [8] deals with Enterococcus faecalis. The experiment in a line: Antibacterial activity against Enterococcus faecalis ATCC 19433 at 100 ug/disk by standard disk assay. The class given is functional, organism-based. The procedure, abridged: as §1
The subject of experiment [9] is Lactococcus lactis. The experiment in a line: Antibacterial activity against Lactococcus lactis PCM 2379 at 100 ug/disk by standard disk assay. It counts as functional. The conditions noted are these: read-out: IZ. The procedure, abridged: as §1

Consider `O=C1CCC(O)c2c(Oc3cccc4cccc(O)c34)cccc21` (centres undefined) [DECASPIRONE I], for which the result in experiment [1], in experiment [2], in experiment [3], in experiment [4], in experiment [6] and in [7] was inactive. For the same compound, the result in experiment [8] was inactive. The zone of inhibition at 100 µg/disc in [5] amounted to 8 mm.

As to `O[C@@H]1C=C[C@H](O)[C@@H]2[C@@H]1C1(C=C[C@@H]2O)Oc2cccc3cccc(c23)O1` [DECASPIRONE F], the result in [1], in [2], in experiment [3], in experiment [4], in experiment [6] and in experiment [7] was inactive. The result in experiment [8] was inactive. For the same compound, in experiment [5], the zone of inhibition at 100 µg/disc worked out at 8 mm.

For the compound `O=C1CC[C@@H](O)[C@@H]2[C@@H]1[C@@H](O)C=CC21Oc2cccc3cccc(c23)O1` [DECASPIRONE G], the outcome in experiment [1], in experiment [2], in [3], in experiment [4], in experiment [6] and in experiment [7] was inactive. For the same compound, in experiment [8], the result was inactive. The zone of inhibition at 100 µg/disc in experiment [9] stood at 12 mm; in [5] it was 8 mm.

In the case of `O=C(O)c1cn(C2CC2)c2cc(N3CCNCC3)c(F)cc2c1=O` [CIPROFLOXACIN], in experiment [5], the zone of inhibition at 100 µg/disc came to 22 mm.

In the case of `O[C@H]1[C@@H]2[C@H]([C@@H](O)C=CC23Oc2cccc4cccc(c24)O3)[C@@H](O)C[C@@H]1O` [DECASPIRONE H], the result in experiment [1], in experiment [2], in [3], in experiment [4], in experiment [6] and in [7] was inactive. In addition, in [8], the outcome was inactive. Moreover, the zone of inhibition at 100 µg/disc in [5] was found to be 8 mm.
